{
  "source": "paper PMC3511619",
  "about": "(Journal of ethnopharmacology, 2012)",
  "key": {"HCV NS5B": {"target": "HCV NS5B (Hepatitis C virus genotype 1b, UniProt P26663)", "test": "RdRp assay", "assay_type": "biochemical", "conditions": "for IC50, inhibition of NS5B RdRp activity in vitro: single isolates; for IC90: read-out: IC90, RdRp activity of HCV NS5B"}, "[1]": {"tested_on": "HCV subgenomic replicon (HCV RNA) in MH14 cells", "test": "Quantitation of HCV RNA by RT-PCR in MH14 cells", "assay_type": "cell-based, Hepatitis C virus", "conditions": "for inhibition of HCV RNA replication: 500 μM; for HCV replication reduced: 100 μM", "procedure,_shortened": "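MH14 cells carrying a stable HCV subgenomic replicon were kept at 37 °C, 5% CO2 in DMEM with 10% FBS, penicillin/streptomycin, glutamine and 300 μg/ml G418. Cells were grown 60 h with or without test compound dissolved in DMSO. Total RNA was TRIzol-extracted. HCV RNA was reverse-transcribed with an HCV-specific primer and PCR-amplified for 25 cycles (1 min each at 94, 52, 72 °C). GAPDH mRNA served as internal control.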"}, "MH14 cells": {"tested_on": "MH14 cells", "test": "MTT assay", "conditions": "for effect on cell growth / influence on cell viability / toxicity: 48 h, MH14 cells; for influence on cell viability: 2 μM and 10 μM; for toxicity: 50 μM and 100 μM"}, "[2]": {"tested_on": "HCV subgenomic replicon (NS5B, NS5A expression) in MH14 cells", "assay_type": "cell-based, Hepatitis C virus", "conditions": "for viral replication reduced (first statement, Fig. 4 B, C): cell culture system; for inhibition at 100 µM: Hepatitis C virus, MH14, read-out: inhibition of NS5B", "procedure,_shortened": "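MH14 cells with stably replicating HCV subgenomic replicon, grown at 37 °C, 5% CO2 in DMEM with 10% FBS, penicillin/streptomycin, glutamine and 300 μg/ml G418. Cells were exposed to DMSO-dissolved test compound for 48 h, washed, lysed in SDS buffer, boiled, and clarified. Blots were probed with anti-NS5B, NS5A or actin (1:500, overnight, 4 °C), then HRP secondary (1:5,000, 1 h). Chemiluminescent detection used β-actin as the loading control.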"}, "HCV NS5B (CΔ21)": {"target": "HCV NS5B (CΔ21) (Hepatitis C virus genotype 1b, UniProt P26663)", "test": "Fluorescence quenching binding assay", "conditions": "for time to binding equilibrium with NS5B (fluorescence quenched): data not shown"}, "[3]": {"tested_on": "tumor suppressor protein, p53", "test": "p53 expression", "assay_type": "cell-based", "conditions": "cells not given"}, "[4]": {"tested_on": "p53 expression in peripheral blood mononuclear cells (PBMC)", "test": "p53 expression in peripheral blood mononuclear cells", "assay_type": "cell-based"}},
  "data": [
    {"smiles": "O=C(O)c1ccc(O)c(O)c1", "note": "[Compound 1, 3,4-dihydroxybenzoic acid]", "values": [
      {"measurement": "IC50", "setting": "HCV NS5B", "value": 400, "unit": "µM"},
      {"measurement": "inhibition of HCV RNA replication", "setting": "[1]", "value": "inhibited HCV RNA replication only at very high concentrations"},
      {"measurement": "effect on cell growth", "setting": "MH14 cells", "value": "enhanced cellular proliferation"}
    ]},
    {"smiles": "O=C(O)c1ccc(O)cc1", "note": "[Compound 2, 4-hydroxybenzoic acid]", "values": [
      {"measurement": "IC50, inhibition of NS5B RdRp activity in vitro", "setting": "HCV NS5B", "value": "did not inhibit"},
      {"measurement": "inhibition of HCV RNA replication", "setting": "[1]", "value": "inhibited HCV RNA replication only at very high concentrations"},
      {"measurement": "effect on cell growth", "setting": "MH14 cells", "value": "enhanced cellular proliferation"}
    ]},
    {"smiles": "O=c1cc(-c2ccc(O)c(O)c2)oc2cc(O)cc(O)c12", "note": "[Compound 3, luteolin]", "values": [
      {"measurement": "IC50", "setting": "HCV NS5B", "value": 11.3, "unit": "µM"},
      {"measurement": "IC90", "setting": "HCV NS5B", "value": 52, "unit": "µM"},
      {"measurement": "viral replication reduced (first statement, Fig. 4 B, C)", "setting": "[2]; 50 μM", "value": "~50", "unit": "%"},
      {"measurement": "inhibition at 100 µM", "setting": "[2]", "value": "> 90", "unit": "%"},
      {"measurement": "HCV replication inhibited, judged by HCV RNA level", "setting": "[1]; 50 μM", "value": 50, "unit": "%"},
      {"measurement": "HCV replication reduced", "setting": "[1]", "value": "approximately 80%"},
      {"measurement": "Kd", "setting": "HCV NS5B (CΔ21)", "value": 31.5, "unit": "µM"},
      {"measurement": "time to binding equilibrium with NS5B (fluorescence quenched)", "setting": "HCV NS5B (CΔ21)", "value": "≤ 1", "unit": "min"},
      {"measurement": "effect on tumor suppressor protein p53", "setting": "[3]", "value": "strongly up-regulate"},
      {"measurement": "effect on p53 expression", "setting": "[4]", "value": "no effect"},
      {"measurement": "cytotoxicity in MH14 cell", "setting": "MH14 cells", "value": "comparable high cytotoxicity"}
    ]},
    {"smiles": "COc1cc(O)c2c(c1)oc(=O)c1c3cc(O)c(O)cc3oc21", "note": "[Compound 4, wedelolactone]", "values": [
      {"measurement": "IC50", "setting": "HCV NS5B", "value": 7.7, "unit": "µM"},
      {"measurement": "IC90", "setting": "HCV NS5B", "value": 32, "unit": "µM"},
      {"measurement": "IC50, inhibition of NS5B RdRp activity in vitro", "setting": "HCV NS5B", "value": "indistinguishable"},
      {"measurement": "inhibition of NS5B expression", "setting": "[2]; 10 μM, MH14 cells, 48 h", "value": "> 80", "unit": "%"},
      {"measurement": "NS5B expression by Western blot", "setting": "[2]; 50 μM, MH14 cells, 48 h", "value": "could not detect the expression of NS5B"},
      {"measurement": "HCV replication inhibited, judged by HCV RNA level", "setting": "[1]; 10 μM", "value": 30, "unit": "%"},
      {"measurement": "HCV replication inhibited, judged by HCV RNA level", "setting": "[1]; 50 μM", "value": 80, "unit": "%"},
      {"measurement": "Kd", "setting": "HCV NS5B (CΔ21)", "value": 24.3, "unit": "µM"},
      {"measurement": "time to binding equilibrium with NS5B (fluorescence quenched)", "setting": "HCV NS5B (CΔ21)", "value": "≤ 1", "unit": "min"},
      {"measurement": "influence on cell viability", "setting": "MH14 cells", "value": "no influence on cell viability"},
      {"measurement": "toxicity", "setting": "MH14 cells", "value": "toxic"}
    ]},
    {"smiles": "O=c1cc(-c2ccc(O)cc2)oc2cc(O)cc(O)c12", "note": "[Compound 5, apigenin]", "values": [
      {"measurement": "IC50", "setting": "HCV NS5B", "value": 175, "unit": "µM"},
      {"measurement": "viral replication reduced (first statement, Fig. 4 B, C)", "setting": "[2]; 50 μM", "value": "~50", "unit": "%"},
      {"measurement": "inhibition at 100 µM", "setting": "[2]", "value": "> 90", "unit": "%"},
      {"measurement": "HCV replication inhibited, judged by HCV RNA level", "setting": "[1]; 50 μM", "value": 50, "unit": "%"},
      {"measurement": "HCV replication reduced", "setting": "[1]", "value": "~90", "unit": "%"},
      {"measurement": "Kd", "setting": "HCV NS5B (CΔ21)", "value": 122, "unit": "µM"},
      {"measurement": "time to binding equilibrium with NS5B (fluorescence quenched)", "setting": "HCV NS5B (CΔ21)", "value": "≤ 1", "unit": "min"},
      {"measurement": "effect on tumor suppressor protein p53", "setting": "[3]", "value": "strongly up-regulate"},
      {"measurement": "effect on p53 expression", "setting": "[4]", "value": "no effect"},
      {"measurement": "cytotoxicity in MH14 cell", "setting": "MH14 cells", "value": "comparable high cytotoxicity"},
      {"measurement": "influence on cell viability", "setting": "MH14 cells", "value": "no influence on cell viability"},
      {"measurement": "toxicity", "setting": "MH14 cells", "value": "toxic"}
    ]}
  ]
}
